Assay results collected from several papers.
Protocols differ between the studies behind these lines. Values after ≈ are worked out from the molar mass of the structure shown.

SMILES | organism | test | system | conditions | endpoint | value
COc1ccc(N=Nc2c(N)nn3c(-c4ccc(C)cc4)cc(-c4ccc(OCc5ccccc5)cc4)nc23)cc1 | Saccharomyces cerevisiae | microbial growth, broth dilution | ATCC9763 | – | MIC | 31.3 µg/mL (≈ 57.9 µM)
O=[N+]([O-])C1=Cc2ccccc2OC1c1ccc(F)cc1 (stereo not drawn) | Leishmania tropica | parasite growth | THP-1 | 72 h, intracellular, amastigote | IC50 | 147 µg/mL
COc1ccc(C=NNC(=S)Nc2cccnc2)cc1OC | Leishmania tropica | parasite growth | J774.A1 | 72 h, intracellular, amastigote | IC50 | > 1000 µM
O=[N+]([O-])C1=Cc2ccccc2OC1c1ccc(OCc2ccc(F)cc2)cc1 (stereo not drawn) | Leishmania tropica | parasite growth | THP-1 | 72 h, intracellular, amastigote | IC50 | 181 µg/mL
Cc1ccc(N=Nc2c(N)nn3c(-c4ccco4)cc(-c4ccc(OCc5ccccc5)cc4)nc23)cc1 | Saccharomyces cerevisiae | microbial killing, broth dilution | ATCC9763 | – | MFC | 62.5 µg/mL (≈ 125 µM)
CCOC(=O)C1=C(CN2CCC(C(=O)Nc3ccccc3B3OC(C)(C)C(C)(C)O3)C2)NC(c2nccs2)=NC1c1ccc(F)cc1Br (stereo not drawn) | Hepatitis B virus | viral replication, inhibitor, qPCR | HepDES19 | 72 h | EC50 | 3.17 µM
CNC(=S)NN=Cc1ccc(C)cc1 | Leishmania tropica | parasite growth, MTT | – | 72 h, promastigote | IC50 | 1050 µM
CCOC(=O)C1=C(CN2CCN(Cc3cccc(B4OC(C)(C)C(C)(C)O4)c3)CC2)NC(c2nccs2)=NC1c1ccc(F)cc1Br (stereo not drawn) | Hepatitis B virus | viral replication, inhibitor, qPCR | HepDES19 | 72 h | EC50 | 1.3 µM
CNC(=S)NN=Cc1ccc(OC)cc1 | Leishmania tropica | parasite growth | J774.A1 | 72 h, intracellular, amastigote | IC50 | 22.7 µM
CCOC(=O)C1=C(CN2CCN(Cc3ccc(B(O)O)cc3)CC2)NC(c2nccs2)=NC1c1ccc(F)cc1Br (stereo not drawn) | Hepatitis B virus | viral replication, inhibitor, qPCR | HepDES19 | 72 h | EC50 | 0.97 µM
O=[N+]([O-])C1=Cc2ccccc2OC1c1ccccc1Br (stereo not drawn) | Leishmania tropica | parasite growth | THP-1 | 72 h, intracellular, amastigote | IC50 | 154 µg/mL
CNC(=S)NN=Cc1ccc(OC)c(OC)c1 | Leishmania tropica | parasite growth, MTT | – | 72 h, promastigote | IC50 | 258 µM
OC(Cn1cncn1)(Cn1cncn1)c1ccc(F)cc1F | Saccharomyces cerevisiae | microbial growth, broth dilution | BY4742 | 48 h | MIC | 8 µg/mL (≈ 26.1 µM)
COc1ccc(N=Nc2c(N)nn3c(-c4ccco4)cc(-c4ccc(OCc5ccccc5)cc4)nc23)cc1 | Saccharomyces cerevisiae | microbial growth, broth dilution | ATCC9763 | – | MIC | 62.5 µg/mL (≈ 121 µM)
O=[N+]([O-])C1=Cc2ccccc2OC1c1cccc(OCc2ccc([N+](=O)[O-])cc2)c1 (stereo not drawn) | Leishmania tropica | parasite growth | THP-1 | 72 h, intracellular, amastigote | IC50 | 144 µg/mL
S=C(NN=Cc1ccc(Br)cc1)Nc1cccnc1 | Leishmania tropica | parasite growth, MTT | – | 72 h, promastigote | IC50 | 551 µM
CC(=O)N1CCN(c2ccc(OCC3COC(Cn4ccnc4)(c4ccc(Cl)cc4Cl)O3)cc2)CC1 (stereo not drawn) | Saccharomyces cerevisiae | microbial killing, broth dilution | ATCC9763 | – | MFC | 15.6 µg/mL (≈ 29.4 µM)

SMILES | organism | test | system | conditions | endpoint | value
CNC(=S)NN=Cc1ccc([N+](=O)[O-])cc1 | Leishmania tropica | parasite growth, MTT | – | 72 h, promastigote | IC50 | 240 µM
Cc1ccc(-c2cc(-c3ccc(OCc4ccccc4)cc3)nc3c(N=Nc4ccc(F)cc4)c(N)nn23)cc1 | Saccharomyces cerevisiae | microbial killing, broth dilution | ATCC9763 | – | MFC | 125 µg/mL (≈ 236 µM)
CCOC(=O)C1=C(CN2CCCC2C(=O)Nc2ccc(B3OC(C)(C)C(C)(C)O3)cc2)NC(c2nccs2)=NC1c1ccc(F)cc1Br (stereo not drawn) | Hepatitis B virus | viral replication, inhibitor, qPCR | HepDES19 | 72 h | EC50 | 0.37 µM
Cc1ccc(N=Nc2c(N)nn3c(-c4ccc(C)cc4)cc(-c4ccc(OCc5ccccc5)cc4)nc23)cc1 | Saccharomyces cerevisiae | microbial killing, broth dilution | ATCC9763 | – | MFC | 250 µg/mL (≈ 477 µM)
CCOC(=O)C1=C(CN2CCC[C@@H]2C(=O)Nc2ccc(B(O)O)cc2)NC(c2nccs2)=N[C@@H]1c1ccc(F)cc1Br | Hepatitis B virus | viral replication, inhibitor, qPCR | HepDES19 | 72 h | EC50 | 3.93 µM
O=[N+]([O-])C1=Cc2ccccc2OC1c1ccc(Cl)cc1 (stereo not drawn) | Leishmania tropica | parasite growth | THP-1 | 72 h, intracellular, amastigote | IC50 | 155 µg/mL
CCOC(=O)C1=C(CN2CCC[C@@H]2C(=O)Nc2cccc(B(O)O)c2)NC(c2nccs2)=N[C@@H]1c1ccc(F)cc1Br | Hepatitis B virus | viral replication, inhibitor, qPCR | HepDES19 | 72 h | EC50 | 2.6 µM
C[C@@H]1[C@H](O)[C@@H](C)/C=C/C=C/C=C/C=C/C=C/C=C/C=C/[C@H](O[C@@H]2O[C@H](C)[C@@H](O)[C@H](N)[C@@H]2O)C[C@@H]2O[C@](O)(C[C@@H](O)C[C@@H](O)[C@H](O)CC[C@@H](O)C[C@@H](O)CC(=O)O[C@H]1C)C[C@H](O)[C@H]2C(=O)O | Saccharomyces cerevisiae | microbial growth, broth dilution | BY4742 | 48 h | MIC | 0.25 µg/mL (≈ 0.271 µM)
CCOC(=O)C1=C(CN2CCC(C(=O)Nc3ccccc3B(O)O)C2)NC(c2nccs2)=NC1c1ccc(F)cc1Br (stereo not drawn) | Hepatitis B virus | viral replication, inhibitor, qPCR | HepDES19 | 72 h | EC50 | 1.97 µM
O=[N+]([O-])C1=Cc2ccccc2OC1c1cccc(Cl)c1 (stereo not drawn) | Leishmania tropica | parasite growth | THP-1 | 72 h, intracellular, amastigote | IC50 | 151 µg/mL
Cc1ccc(N=Nc2c(N)nn3c(-c4ccc(Cl)cc4Cl)cc(-c4ccc(OCc5ccccc5)cc4)nc23)cc1 | Saccharomyces cerevisiae | microbial killing, broth dilution | ATCC9763 | – | MFC | 125 µg/mL (≈ 216 µM)
Cc1ccc(C2Oc3ccccc3C=C2[N+](=O)[O-])cc1 (stereo not drawn) | Leishmania tropica | parasite growth | THP-1 | 72 h, intracellular, amastigote | IC50 | 164 µg/mL
C[C@@H]1[C@H](O)[C@@H](C)/C=C/C=C/C=C/C=C/C=C/C=C/C=C/[C@H](O[C@@H]2O[C@H](C)[C@@H](O)[C@H](N)[C@@H]2O)C[C@@H]2O[C@](O)(C[C@@H](O)C[C@@H](O)[C@H](O)CC[C@@H](O)C[C@@H](O)CC(=O)O[C@H]1C)C[C@H](O)[C@H]2C(=O)O | Leishmania tropica | parasite growth, MTT | – | 72 h, promastigote | IC50 | 17.9 µM
COc1ccc(N=Nc2c(N)nn3c(-c4ccc(Cl)cc4Cl)cc(-c4ccc(OCc5ccccc5)cc4)nc23)cc1 | Saccharomyces cerevisiae | microbial killing, broth dilution | ATCC9763 | – | MFC | 500 µg/mL (≈ 840 µM)
Cc1ccc(COc2cccc(C3Oc4ccccc4C=C3[N+](=O)[O-])c2)cc1 (stereo not drawn) | Leishmania tropica | parasite growth | THP-1 | 72 h, intracellular, amastigote | IC50 | 162 µg/mL
CNC(=S)NN=Cc1ccc(F)cc1 | Leishmania tropica | parasite growth | J774.A1 | 72 h, intracellular, amastigote | IC50 | 762 µM
